The source made the active and inactive calls. No cut-off for these calls is given here.
Assays:
Homo sapiens = species on record: Homo sapiens; assay: Selectivity of Ki for human recombinant adenosine A2A receptor to Ki for human recombinant adenosine A1 receptor
In short: (§1)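 Competition binding on membranes from CHO cells stably transfected with individual human adenosine receptor subtypes; radioligands 1 nM [3H]CCPA (A1), 30 nM [3H]NECA (A2A), 1 nM [3H]HEMADO (A3); Ki from nonlinear curve fitting; selectivity as Ki ratio.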

Adenosine receptor A1 = target: T1, Adenosine receptor A1 (Homo sapiens, UniProt P30542); assay: Displacement of [3H]CCPA from human recombinant adenosine A1 receptor expressed in CHO cells; assay type: cell-based
T1 sequence (P30542 whole entry): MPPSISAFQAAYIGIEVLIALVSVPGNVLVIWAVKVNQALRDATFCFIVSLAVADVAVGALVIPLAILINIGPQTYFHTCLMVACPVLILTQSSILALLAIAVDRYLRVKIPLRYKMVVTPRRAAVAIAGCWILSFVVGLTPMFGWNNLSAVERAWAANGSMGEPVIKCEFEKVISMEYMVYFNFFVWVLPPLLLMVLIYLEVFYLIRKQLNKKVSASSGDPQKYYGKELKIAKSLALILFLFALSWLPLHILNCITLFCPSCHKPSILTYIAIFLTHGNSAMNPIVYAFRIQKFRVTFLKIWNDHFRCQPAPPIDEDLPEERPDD

Adenosine receptor A2b = target: T2, Adenosine receptor A2b (Homo sapiens, UniProt P29275); assay: Agonist activity at human adenosine A2B receptor expressed in CHO cells assessed as inhibition of NECA-stimulated adenylyl cyclase activity; assay type: functional, cell-based
T2 sequence (P29275 whole entry): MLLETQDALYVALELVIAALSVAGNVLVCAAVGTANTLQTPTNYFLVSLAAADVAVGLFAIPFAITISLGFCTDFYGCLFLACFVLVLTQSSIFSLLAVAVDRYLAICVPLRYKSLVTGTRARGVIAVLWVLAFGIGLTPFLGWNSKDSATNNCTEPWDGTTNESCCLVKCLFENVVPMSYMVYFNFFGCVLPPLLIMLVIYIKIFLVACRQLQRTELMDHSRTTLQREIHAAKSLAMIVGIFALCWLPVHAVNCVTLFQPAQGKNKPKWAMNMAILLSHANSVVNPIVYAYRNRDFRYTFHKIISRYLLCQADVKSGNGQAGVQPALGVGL
In short: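 Membranes from CHO cells stably expressing human A2B receptor; inhibition of NECA-stimulated adenylyl cyclase activity measured, IC50 converted to Ki; curves fitted by nonlinear regression.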

Adenosine receptor A2a = Adenosine receptor A2a (Homo sapiens, UniProt P29274); assay: Displacement of [3H]NECA from human recombinant adenosine A2A receptor expressed in CHO cells; assay type: cell-based; in short: as §1
Adenosine receptor A3 = target: T3, Adenosine receptor A3 (Homo sapiens, UniProt P0DMS8); assay: Displacement of [3H]HEMADO from human recombinant adenosine A3 receptor expressed in CHO cells; assay type: cell-based; in short: as §1
T3 sequence (P0DMS8 whole entry): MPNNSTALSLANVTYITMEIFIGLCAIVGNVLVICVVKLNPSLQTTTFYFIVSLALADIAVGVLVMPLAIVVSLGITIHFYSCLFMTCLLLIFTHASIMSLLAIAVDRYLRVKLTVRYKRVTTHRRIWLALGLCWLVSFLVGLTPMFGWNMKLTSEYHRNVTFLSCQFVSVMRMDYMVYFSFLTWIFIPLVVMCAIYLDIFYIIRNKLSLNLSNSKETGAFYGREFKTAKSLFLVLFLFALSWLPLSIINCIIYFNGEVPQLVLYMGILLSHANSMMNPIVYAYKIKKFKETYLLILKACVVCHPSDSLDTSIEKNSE

[1] = target: Adenosine receptors; A1 & A3 (Homo sapiens) (UniProt P30542+P0DMS8); assay: Selectivity of Ki for human recombinant adenosine A3 receptor to Ki for human recombinant adenosine A1 receptor; in short: as §1
[2] = target: T4, Adenosine receptor A3 (Homo sapiens) (UniProt P0DMS8); assay: Agonist activity human recombinant adenosine A3 receptor expressed in CHO cells assessed as inhibition of forskolin-stimulated adenylyl cyclase activity; assay type: functional, cell-based
T4 sequence (whole entry): T3 sequence (P0DMS8 whole entry)
In short: (§2)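 CHO cells stably transfected with human receptor (A1 or A3); cyclase activity stimulated by 10 µM forskolin taken as 100%; percentage activity remaining after agonist-mediated inhibition reported; means ± SEM of three independent experiments.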

[3] = target: T5, Adenosine receptor A1 (Homo sapiens) (UniProt P30542); assay: Agonist activity human recombinant adenosine A1 receptor expressed in CHO cells assessed as inhibition of forskolin-stimulated adenylyl cyclase activity; assay type: functional, cell-based; in short: as §2
T5 sequence (whole entry): T1 sequence (P30542 whole entry)

[4] = target: T4, Adenosine receptor A3 (Homo sapiens); assay: Antagonist activity at human recombinant adenosine A3 receptor expressed in CHO cells assessed as inhibition of forskolin-stimulated adenylyl cyclase activity; assay type: functional, cell-based
[5] = Lipophilicity log P of the compound; assay type: physicochemical; settings: octanol/water
Mus musculus = assay: Analgesic activity in ip dosed mouse assessed as reduction of formalin-induced late nociceptive behavior administered 10 mins before formalin challenge measured every 5 mins for 60 mins; assay type: functional, organism-based
In short: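 Mice, n = 8-10 per group, randomly assigned; drug or vehicle (0.9% NaCl) given i.p. 10 min before 1.25% formalin in saline (30 µL) into dorsal hind paw; DPCPX 3 mg/kg i.p. co-administered where stated. Lifting, licking, shaking, flinching timed every 5 min for 60 min; early phase 0-7 min, late 15-60 min; mean ± SEM.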

Sequence of Adenosine receptor A2a (P29274 whole entry): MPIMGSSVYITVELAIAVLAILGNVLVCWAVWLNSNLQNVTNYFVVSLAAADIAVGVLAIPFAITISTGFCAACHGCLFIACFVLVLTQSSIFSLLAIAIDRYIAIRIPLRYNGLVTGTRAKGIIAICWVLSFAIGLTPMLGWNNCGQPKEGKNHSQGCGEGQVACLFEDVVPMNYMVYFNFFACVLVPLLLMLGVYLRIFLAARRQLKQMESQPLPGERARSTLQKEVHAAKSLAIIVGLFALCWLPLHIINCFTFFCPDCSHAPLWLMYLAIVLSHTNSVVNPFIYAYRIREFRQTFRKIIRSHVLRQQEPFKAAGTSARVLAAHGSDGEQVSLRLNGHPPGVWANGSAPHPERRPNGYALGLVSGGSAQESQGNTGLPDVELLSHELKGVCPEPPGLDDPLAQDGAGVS

Row | SMILES | Ratio Ki (Homo sapiens) | Ki (Adenosine receptor A1) | Ki (Adenosine receptor A2b) | Ki (Adenosine receptor A2a) | Ki (Adenosine receptor A3) | Ratio Ki [1] | Activity [2] | Activity [3] | Activity [4] | logP [5] | Activity (Mus musculus)
1 | O[C@@H]1[C@H](O)[C@@H](CSc2ccccc2F)O[C@H]1n1cnc2c(NC3CCOC3)ncnc21 (stereo not given in full) | 76 | 250 nM | > 10000 nM | 18900 nM | 746 nM | 3 | – | – | – | – | –
2 | C[C@@]1(O)[C@H](O)[C@@H](CCl)O[C@H]1n1cnc2c(NC3CCCC3)nc(Cl)nc21 | 1770 | 12.8 nM | > 10000 nM | 16200 nM | 3030 nM | 237 | – | – | – | – | –
3 | C[C@@]1(O)[C@H](O)[C@@H](CCl)O[C@H]1n1cnc2c(NC3CC4CCC3C4)nc(Cl)nc21 (mixture of isomers) | 3450 | 9.16 nM | > 10000 nM | 31600 nM | 5900 nM | 644 | – | – | – | – | –
4 | OC[C@H]1O[C@@H](n2cnc3c(NC4CCCC4)ncnc32)[C@H](O)[C@@H]1O | – | – | – | – | – | – | Active | – | – | – | –
5 | C[C@@]1(O)[C@H](O)[C@@H](CSc2ccccc2F)O[C@H]1n1cnc2c(NC3CCCC3)ncnc21 | > 60 | 1680 nM | > 10000 nM | > 100000 nM | 1440 nM | 0.9 | – | – | – | – | –
6 | OC[C@H]1O[C@@H](n2cnc3c(NC4CC5CCC4C5)nc(Cl)nc32)[C@H](O)[C@@H]1O (mixture of isomers) | 1120 | 0.71 nM | > 10000 nM | 797 nM | 129 nM | 182 | – | Active | – | – | –
7 | O[C@@H]1[C@H](O)[C@@H](CCl)O[C@H]1n1cnc2c(NC3CCCC3)ncnc21 | 1470 | 0.59 nM | 3210 nM | 837 nM | 376 nM | 637 | – | Active | Active | – | –
8 | C[C@@]1(O)[C@H](O)[C@@H](CCl)O[C@H]1n1cnc2c(NC3CCCC3)ncnc21 | > 3520 | 28.4 nM | > 10000 nM | > 100000 nM | 6740 nM | 237 | – | – | – | – | –
9 | O[C@@H]1[C@H](O)[C@@H](CCl)O[C@H]1n1cnc2c(NC3CCCC3)nc(Cl)nc21 | 1380 | 1.56 nM | 4830 nM | 2160 nM | 417 nM | 267 | – | Active | – | – | –
10 | O[C@@H]1[C@H](O)[C@@H](CSc2ccccc2F)O[C@H]1n1cnc2c(NC3CCCC3)ncnc21 | 80 | 64.7 nM | > 10000 nM | 5170 nM | 296 nM | 5 | – | – | – | – | –
11 | C[C@@]1(O)[C@H](O)[C@@H](CSc2ccccc2F)O[C@H]1n1cnc2c(NC3CC4CCC3C4)nc(Cl)nc21 (mixture of isomers) | > 34 | 2970 nM | > 10000 nM | > 100000 nM | 4350 nM | 1.5 | – | – | – | – | –
12 | O[C@@H]1[C@H](O)[C@@H](CCl)O[C@H]1n1cnc2c(NC3CC4CCC3C4)nc(Cl)nc21 (mixture of isomers) | 1270 | 1.61 nM | > 10000 nM | 2050 nM | 1410 nM | 875 | – | Active | – | – | –
13 | C[C@@]1(O)[C@H](O)[C@@H](CO)O[C@H]1n1cnc2c(NC3CC4CCC3C4)ncnc21 (mixture of isomers) | 2150 | 4.09 nM | > 10000 nM | 8780 nM | 2520 nM | 616 | – | Active | – | – | –
14 | C[C@@]1(O)[C@H](O)[C@@H](CSc2ccccc2F)O[C@H]1n1cnc2c(NC3CCCC3)nc(Cl)nc21 | > 47 | 2150 nM | > 10000 nM | > 100000 nM | 1150 nM | 0.5 | – | – | – | – | –
15 | C[C@@]1(O)[C@H](O)[C@@H](CCl)O[C@H]1n1cnc2c(NC3CC4CCC3C4)ncnc21 (mixture of isomers) | 2630 | 9.13 nM | > 10000 nM | 24000 nM | 11600 nM | 1270 | – | – | – | – | –
16 | C[C@@]1(O)[C@H](O)[C@@H](CO)O[C@H]1n1cnc2c(NC3CC4CCC3C4)nc(Cl)nc21 (mixture of isomers) | 1700 | 6.96 nM | > 10000 nM | 11800 nM | 4490 nM | 645 | – | – | – | – | –
17 | O[C@@H]1[C@H](O)[C@@H](CCl)O[C@H]1n1cnc2c(NC3CC4CCC3C4)ncnc21 (mixture of isomers) | – | – | 2740 nM | 1340 nM | 1290 nM | – | – | Active | Active | 1.04 | Dose-dependent effect
18 | C[C@@]1(O)[C@H](O)[C@@H](CSc2ccccc2F)O[C@H]1n1cnc2c(NC3CC4CCC3C4)ncnc21 (mixture of isomers) | > 94 | 1060 nM | > 10000 nM | > 100000 nM | 3480 nM | 3 | – | – | – | – | –
19 | O[C@@H]1[C@H](O)[C@@H](CSc2ccccc2F)O[C@H]1n1cnc2c(NC3CCCC3)nc(Cl)nc21 | 8 | 258 nM | > 10000 nM | 2190 nM | 479 nM | 2 | – | – | – | – | –
20 | OC[C@H]1O[C@@H](n2cnc3c(NC4CC5CCC4C5)ncnc32)[C@H](O)[C@@H]1O (mixture of isomers) | 2350 | 0.54 nM | 4930 nM | 1270 nM | 101 nM | 187 | Active | Active | – | -0.14 | –

Source: ChEMBL document CHEMBL1153422, “N6-Cycloalkyl- and N6-bicycloalkyl-C5'(C2')-modified adenosine derivatives as high-affinity and selective agonists at the human A1 adenosine receptor with antinociceptive effects in mice” (J Med Chem, 2009)
